Assay results from ChEMBL document CHEMBL5032505, “Design, Synthesis, and Activity Evaluation of Stereoconfigured Tartarate Derivatives as Potential Anti-inflammatory Agents In Vitro and In Vivo” (J Med Chem, 2021).
Active and inactive are the calls of the source. The calls are words filed in the database; no cut-off is given here.

Columns and labels:
[1] = target: T1, Prostaglandin G/H synthase 1 (Ovis aries) (UniProt P05979)
T1 sequence (whole entry): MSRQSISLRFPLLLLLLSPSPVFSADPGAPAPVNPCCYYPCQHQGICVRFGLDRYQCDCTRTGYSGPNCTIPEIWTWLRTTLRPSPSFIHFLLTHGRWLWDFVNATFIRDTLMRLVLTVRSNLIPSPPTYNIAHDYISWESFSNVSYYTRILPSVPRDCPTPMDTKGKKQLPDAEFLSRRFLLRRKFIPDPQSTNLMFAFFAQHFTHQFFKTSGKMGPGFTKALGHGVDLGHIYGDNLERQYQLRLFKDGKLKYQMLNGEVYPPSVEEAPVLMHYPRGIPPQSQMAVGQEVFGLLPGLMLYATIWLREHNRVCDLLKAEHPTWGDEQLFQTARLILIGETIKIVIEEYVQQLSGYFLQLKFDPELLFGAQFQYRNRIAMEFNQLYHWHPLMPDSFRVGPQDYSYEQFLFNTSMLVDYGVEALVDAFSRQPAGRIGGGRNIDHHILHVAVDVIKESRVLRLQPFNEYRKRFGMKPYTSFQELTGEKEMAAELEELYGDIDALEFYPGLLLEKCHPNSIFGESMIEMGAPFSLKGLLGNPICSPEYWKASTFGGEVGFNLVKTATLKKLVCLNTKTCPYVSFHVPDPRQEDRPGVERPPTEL

[2] = target: T2, Prostaglandin G/H synthase 2 (Homo sapiens) (UniProt P35354)
T2 sequence (whole entry): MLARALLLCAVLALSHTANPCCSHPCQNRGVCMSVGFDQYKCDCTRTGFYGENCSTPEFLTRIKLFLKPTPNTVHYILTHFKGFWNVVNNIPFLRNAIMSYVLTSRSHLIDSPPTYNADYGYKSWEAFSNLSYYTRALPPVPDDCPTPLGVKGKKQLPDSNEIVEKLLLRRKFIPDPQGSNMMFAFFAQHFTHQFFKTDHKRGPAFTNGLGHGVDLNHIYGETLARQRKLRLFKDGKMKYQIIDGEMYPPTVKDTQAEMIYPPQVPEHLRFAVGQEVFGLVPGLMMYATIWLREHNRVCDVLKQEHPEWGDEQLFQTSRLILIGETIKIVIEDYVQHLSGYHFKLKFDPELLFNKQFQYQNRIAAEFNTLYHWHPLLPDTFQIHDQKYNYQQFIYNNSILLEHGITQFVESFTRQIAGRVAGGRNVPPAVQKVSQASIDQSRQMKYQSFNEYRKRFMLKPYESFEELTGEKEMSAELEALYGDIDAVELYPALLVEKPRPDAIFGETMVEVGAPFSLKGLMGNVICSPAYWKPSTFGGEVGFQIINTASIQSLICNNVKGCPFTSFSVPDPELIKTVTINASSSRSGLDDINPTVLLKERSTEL

Mus musculus [3] = assay: Analgesic activity in Swiss albino mouse assessed as inhibition of acetic acid-induced writhing at 5 mg/kg, ip administered 30 mins prior to acetic acid challenge and measured after 30 mins relative to control; type: functional; parameters: scale not given: the % may be the effect or the level left; settings: time 60 min, 1 h
Outline: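 Mice pretreated i.p. with indomethacin (10 mg/kg) or test compound (5 mg/kg) 30 min before 0.6% v/v acetic acid injection. Control group also received acetic acid. Animals placed in a transparent box and abdominal writhings counted for 30 min. Six animals per group, one-way ANOVA with Tukey's test, mean ± SEM.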

Albumin = Albumin (Homo sapiens, UniProt P02768); assay: Binding affinity to HSA assessed as association constant at equilibrium by isothermal titration calorimetry
Sequence of Albumin (P02768 whole entry): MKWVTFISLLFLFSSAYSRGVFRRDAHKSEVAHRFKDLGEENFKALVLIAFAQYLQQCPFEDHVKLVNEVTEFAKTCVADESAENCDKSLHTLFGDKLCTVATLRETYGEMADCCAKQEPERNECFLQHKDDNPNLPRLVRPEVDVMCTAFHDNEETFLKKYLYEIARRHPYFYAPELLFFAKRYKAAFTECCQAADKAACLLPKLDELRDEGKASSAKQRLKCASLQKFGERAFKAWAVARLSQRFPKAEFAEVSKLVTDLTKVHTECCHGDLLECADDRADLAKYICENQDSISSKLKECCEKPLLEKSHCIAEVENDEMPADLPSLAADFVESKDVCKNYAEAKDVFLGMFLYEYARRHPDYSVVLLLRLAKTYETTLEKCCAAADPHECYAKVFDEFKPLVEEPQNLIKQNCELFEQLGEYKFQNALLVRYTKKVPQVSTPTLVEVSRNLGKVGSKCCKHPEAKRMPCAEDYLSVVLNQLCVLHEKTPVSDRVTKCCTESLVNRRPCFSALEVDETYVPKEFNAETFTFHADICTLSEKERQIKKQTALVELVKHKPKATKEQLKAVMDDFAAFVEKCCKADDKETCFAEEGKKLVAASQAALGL

Mus musculus [4] = assay: Antiinflammatory activity against Swiss albino mouse assessed as reduction in carragenan-induced paw edema at 2.5 mg/kg treated 30 mins prior to carrageenan challenge and measured upto 360 mins relative to control; type: functional; parameters: scale not given: the % may be the effect or the level left; settings: time 390 min, 6.5 h
Outline: (§1)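 100 μL freshly prepared 1% carrageenan injected into the subplantar hind paw, with indomethacin (10 mg/kg) or test compound given 30 min before. Dose–response arm used 0.5, 2.5, 5, 10, 20 mg/kg. Six animals per group. Paw thickness (mm) read at 15, 30, 60, 120, 180, 240, 300, 360 min. Result expressed as % decrease versus control.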

Glycine max [5] = system: Glycine max
Mus musculus [6] = assay: Analgesic activity in Swiss albino mouse assessed as inhibition of acetic acid-induced writhing at 5 mg/kg, ip preincubated for 30 mins with L-arginine followed by compound addition for 30 mins prior to acetic acid challenge and measured after 30 mins; type: functional, organism-based; settings: time 60.0 min
[7] = target: T1, Prostaglandin G/H synthase 1 (Ovis aries); remark: listed apart in the source
Mus musculus [8] = assay: Antiinflammatory activity against Swiss albino mouse assessed as reduction in carragenan-induced paw edema at 5 mg/kg treated 30 mins prior to carrageenan challenge and measured upto 360 mins relative to control; type: functional; parameters: scale not given: the % may be the effect or the level left; settings: time 390 min, 6.5 h
Outline: as §1

Mus musculus [9] = assay: Antiinflammatory activity against Swiss albino mouse assessed as reduction in carragenan-induced paw edema at 0.5 mg/kg treated 30 mins prior to carrageenan challenge and measured upto 360 mins relative to control; type: functional; parameters: scale not given: the % may be the effect or the level left; settings: time 390 min, 6.5 h
Outline: as §1

[10] = Half life in Swiss albino mouse at 10 mg/kg, ip measured upto 24 hrs by LC-MS analysis; type: ADME, organism-based; settings: in vivo
Outline: (§2)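 Swiss albino mice (25−35 g), either sex, 10 groups of three. 10 mg/kg suspended in 0.1% CMC, given i.p. Ketamine anaesthesia (50 mg/kg i.p.). Jugular vein blood taken at 30, 45, 60 min and 2, 3, 4, 6, 8, 11, 24 h into heparinised tubes, triplicate samples per time point.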

Glycine max [11] = system: Glycine max; remark: listed apart in the source
[12] = Inhibition of soybean LOX using arachidonic acid as substrate incubated for 5 mins; parameters: species or system Glycine max
Outline: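 Soybean lipoxygenase in assay buffer, compounds at 10⁻⁴–10⁻⁸ M from DMSO stocks, triplicate. Reaction started with arachidonic acid and shaken 5 min. Chromogen added, shaken 5 min more, absorbance read at 490 nm. Blanks were buffer + AA. % inhibition computed with chromogen extinction coefficient 9.47 mM⁻¹.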

Mus musculus [13] = assay: Analgesic activity in Swiss albino mouse assessed as inhibition of acetic acid-induced writhing at 5 mg/kg, ip preincubated for 30 mins with substance P followed by compound addition for 30 mins prior to acetic acid challenge and measured after 30 mins; type: functional, organism-based; settings: time 60.0 min
Mus musculus [14] = assay: Antiinflammatory activity against Swiss albino mouse assessed as reduction in carragenan-induced paw edema at 10 mg/kg treated 30 mins prior to carrageenan challenge and measured upto 360 mins relative to control; type: functional; parameters: scale not given: the % may be the effect or the level left; settings: time 390 min, 6.5 h
Outline: as §1

[15] = Cmax in Swiss albino mouse at 10 mg/kg, ip measured upto 24 hrs by LC-MS analysis; type: ADME, organism-based; parameters: route intraperitoneal, dose 10 mg/kg, time <=24; settings: in vivo
Outline: as §2

[16] = Tmax in Swiss albino mouse at 10 mg/kg, ip measured upto 24 hrs by LC-MS analysis; type: ADME, organism-based; settings: in vivo
Outline: as §2

In the case of `O=C(O)Cn1nncc1CO[C@@H](C(=O)O)[C@@H](OCc1cnnn1CC(=O)O)C(=O)O`, the Ka [1] is reported as 1.64 10^3/M, the TdeltaS [2] is reported as -2.57 kcal/mol and the Activity (Mus musculus [3]) is reported as 65%. It also gave a Ka (Albumin) of 11800 M⁻¹, an Activity (Mus musculus [4]) of 5.4% and a deltaG (Glycine max [5]) of -7 kcal/mol. For the same compound, the Activity (Mus musculus [6]) was “Active”, the deltaG [7] was -5.02 kcal/mol and the Activity (Mus musculus [8]) was 32.6%. It also gave an Activity (Mus musculus [9]) of 2%, a half-life [10] of 8.74 h and a deltaH (Glycine max [11]) of -9.99 kcal/mol. For the same compound, the IC50 [12] was 7 nM, the Activity (Mus musculus [13]) was “inactive” and the Activity (Mus musculus [14]) was 36.5%. For the same compound, the Cmax [15] was 26000 ng/mL and the Tmax [16] was 1 h.
